ChEMBL document CHEMBL1122932, “Metabolism of phencyclidine. The role of the carbinolamine intermediate in the formation of lactam and amino acid metabolites of nitrogen heterocycles” (J Med Chem, 1985)

Assays:
Type in all cases: ADME
Mus musculus [1] = species on record: Mus musculus; assay: In vitro level of metabolite in mice liver microsomes at 0 hours; ND is Not Detected (< 8 ug/vessel)
Summary of the method: (§1)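 Time-zero control: the reaction was stopped right after phencyclidine was added to the mouse (male ICR) liver 12500g supernatant plus NADP-regenerating cofactor mix. Metabolites were quantified by GLC or HPLC with internal standards (N-benzylphenylalanine or ketamine), using calibration curves from spiked microsomal mixtures.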

Mus musculus [2] = species on record: Mus musculus; assay: In vitro level of metabolite in mice liver microsomes at 1 hour; ND is Not Detected (< 8 ug/vessel)
Summary of the method: (§2)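 12500g liver supernatant from 10 male ICR mice (homogenized in ice-cold pH 7.4 Tris with 0.15 M KCl; stored -70 °C, used within 15 h). Incubated with phencyclidine and NADP/glucose 6-phosphate/nicotinamide/MgSO4 cofactor at 37 °C, 120 osc/min, 100% O2. Metabolites measured by GLC (N-benzylphenylalanine internal standard, nitrogen detector) or HPLC (ketamine internal standard), calibrated by spiking microsomal blanks.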

Mus musculus [3] = species on record: Mus musculus; assay: In vitro level of metabolite in mice liver microsomes at 2 hours; ND is Not Detected (< 8 ug/vessel); summary of the method: as §2
Mus musculus [4] = species on record: Mus musculus; assay: In vitro level of metabolite in mice liver microsomes at 3 hours (heat inactivated control); ND is Not Detected (< 8 ug/vessel)
Summary of the method: (§3)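 Control in which mouse (male ICR) liver 12500g supernatant was heat-inactivated before phencyclidine and cofactors were added. It was then incubated at 37 °C under 100% O2 with shaking alongside the test samples. Metabolites were quantified by GLC or HPLC against internal standards (N-benzylphenylalanine or ketamine), calibrated by spiking.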

Mus musculus [5] = species on record: Mus musculus; assay: In vitro level of metabolite in mice liver microsomes at 3 hours; ND is Not Detected (< 8 ug/vessel); summary of the method: as §2
Mus musculus [6] = species on record: Mus musculus; assay: In vitro level of metabolite in mice liver microsomes at 1 hour; summary of the method: as §2
Mus musculus [7] = species on record: Mus musculus; assay: In vitro level of metabolite in mice liver microsomes at 2 hours; summary of the method: as §2
Mus musculus [8] = species on record: Mus musculus; assay: In vitro level of metabolite in mice liver microsomes at 3 hours (heat inactivated control); ND is Not Detected (< 8 ug/ vessel); summary of the method: as §3
Mus musculus [9] = species on record: Mus musculus; assay: In vitro level of metabolite in mice liver microsomes at 3 hours; summary of the method: as §2
Mus musculus [10] = species on record: Mus musculus; assay: In vitro level of metabolite in mice liver microsomes at 0 hours; ND is […] (< 2 ug/vessel); summary of the method: as §1
Mus musculus [11] = species on record: Mus musculus; assay: In vitro level of metabolite in mice liver microsomes at 3 hours (heat inactivated control); ND is Not Detected (< 2 ug/vessel); summary of the method: as §3

SMILES	Metabolite levels (Mus musculus [1])	Metabolite levels (Mus musculus [2])	Metabolite levels (Mus musculus [3])	Metabolite levels (Mus musculus [4])	Metabolite levels (Mus musculus [5])	Metabolite levels (Mus musculus [6]) [µg]	Metabolite levels (Mus musculus [7]) [µg]	Metabolite levels (Mus musculus [8])	Metabolite levels (Mus musculus [9]) [µg]	Metabolite levels (Mus musculus [10])	Metabolite levels (Mus musculus [11])
O=C1CCCCN1C1(c2ccccc2)CCCCC1	Not detected	Not detected	Not detected	Not detected	Not detected						
Cl.O=C(O)CCCCNC1(c2ccccc2)CCCCC1	Not detected					110	123	Not detected	135		
OC1CCN(C2(c3ccccc3)CCCCC2)CC1						9.3	9.2		10.3		
OCCCCCNC1(c2ccccc2)CCCCC1						2.8	2.4		1.4	Not detected	Not detected
